GalR3 antag: human GalR3 antagonism; O60755; HEK293 GalR3-CNG cAMP membrane potential fluorescence; galR3 body fused to GalR1 C-terminus; inhibition, % at 3 µM; 360,000 compounds, 0.44% hits; AID 651719;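 active = inhibition above the screen-wide average plus 3 SD, cut at about 13% in these data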;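 also: forskolin and galanin both at EC90 stimulate the cells; cAMP rise reported by CNG channel membrane potential dye signal; 0% = forskolin plus galanin with DMSO and 100% = forskolin alone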
Jurkat NFkB inh: lowers PMA/ionomycin-induced NF-kB signal in Jurkat cells; PMA/ionomycin-induced NF-kB luciferase reporter, luminescence; inhibition, % at 4 µM; 330,000 compounds, 0.53% hits; AID 435003; in the data active = inhibition above about 50%
697 NFkB inh: inhibitors of the PMA/ionomycin-induced NF-kB reporter in 697 B cells; 697 B-cell NF-kB luciferase reporter, 16 h; inhibition, % at 4 µM; 330,000 compounds, 0.33% hits; in the data active = inhibition above about 35%
Gli-Sufu block: antagonists of Gli-Sufu signaling | 340,000 compounds, 0.74% hits | AID 588413 | Sufu-KO-LIGHT fibroblasts, Gli luciferase reporter luminescence | inhibition, % at 5 µM;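 active = inhibition above about 55%, limit read from the data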;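 also: 0% = DMSO-treated cells and 100% = wells with medium but no cells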
NR2E3 ag-1: NR2E3 (human) agonism. AID 2300. inhibition of corepressor binding, % at 4.78 µM. 320,000 compounds, 0.12% hits. Q9Y5X4. GST-NR2E3/biotin-RetCOR TR-FRET, 1536-well;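 active = percent inhibition above the cutoff of mean plus 3 SD of all tested compounds, set per screening campaign, cut at about 20% in these data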;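 also: 0% = DMSO wells and 100% = biotin wells as full block of FRET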
Target sequence (Q9Y5X4 whole entry, looked up): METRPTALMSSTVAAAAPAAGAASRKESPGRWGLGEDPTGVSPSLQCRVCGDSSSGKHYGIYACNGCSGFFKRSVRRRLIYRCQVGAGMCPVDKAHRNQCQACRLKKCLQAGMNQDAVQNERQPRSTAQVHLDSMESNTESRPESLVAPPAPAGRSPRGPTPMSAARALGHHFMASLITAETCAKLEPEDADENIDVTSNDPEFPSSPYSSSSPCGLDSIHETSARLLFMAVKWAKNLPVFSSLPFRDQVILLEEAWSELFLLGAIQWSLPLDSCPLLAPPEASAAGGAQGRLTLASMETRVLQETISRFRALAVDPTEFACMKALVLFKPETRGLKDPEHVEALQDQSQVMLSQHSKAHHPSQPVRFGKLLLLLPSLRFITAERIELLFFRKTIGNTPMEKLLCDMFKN
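System: GST-tagged NR2E3 plus biotinylated RetCOR corepressor; Buffer or medium: pH 7.5 Tris-based buffer; Probe or stimulus: RetCOR corepressor, biotinylated, 7 nM; Doses: compound at 4.8 µM, single dose; Schedule: 5 h incubation at 4 °C; Technique: time-resolved FRET; Evaluation: percent inhibition of TR-FRET ratio; Replication: one well per compound, singlicate testing.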
NR2E3 ag-2: activates human NR2E3 receptor; Q9Y5X4; CHO-S Gal4-NCOR/VP16-NR2E3 two-hybrid, luciferase; inhibition of corepressor binding, % at 3.98 µM; 360,000 compounds, 0.35% hits; AID 602229;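 active = inhibition above the mean of all tested compounds plus 3 SD, cut at about 70% in these data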;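 also: 0% = DMSO with NR2E3 transfected cells and 100% = cells lacking NR2E3 construct; higher means lower luciferase signal from less NR2E3 corepressor binding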
Jurkat NFkB conf: lowers PMA/ionomycin-induced NF-kB signal in Jurkat cells | shares compounds with Jurkat NFkB inh | inhibition, % at 4 µM | Jurkat NF-kB luciferase, 16 h | 2,700 compounds, 27% hits;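 active = inhibition reaching about 45% at 4 µM in either replicate, limit read from the data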;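 also: plate controls were PMA/ionomycin stimulated DMSO wells for no effect and unstimulated DMSO wells for full effect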
An asterisk follows results filed as active; . = no result given. Compounds with a hit are over-represented: about 1.8% of the library has one in this group of screens.

SMILES	GalR3 antag	Jurkat NFkB inh	697 NFkB inh	Gli-Sufu block	NR2E3 ag-1	NR2E3 ag-2	Jurkat NFkB conf
O=C(NCC1CCN(C(=O)C(=O)c2cccs2)CC1)c1ccc2ccccc2c1	-1	.	.	.	.	.	.
O=C(Nc1ccc(Cl)c(Cl)c1)Nc1ccon1	-4	53*	-18	-18	-2	-80	32
COC(=O)C1=C(C)N(Cc2ccc(C(F)(F)F)cc2)C(=NCC2CC2)NC1c1ccccc1C(F)(F)F (configuration not stated)	-7	.	.	.	.	.	.
O=C(N[C@H](C(=O)N1CCC[C@H]1C(=O)NCCc1ccccc1Cl)C1CCCCC1)C1CC1	-2	.	.	.	.	.	.
COc1ccc(CCn2c(Br)nc3c2c(=O)[nH]c(=O)n3C)cc1	-7	57*	-16	6	4	13	25
Cc1ccc(C(=O)N2CCC(C(=O)c3ccc(F)cc3)CC2)cc1	-8	.	.	6	.	5	.
CCc1ccccc1N(C)S(=O)(=O)c1ccc(-c2cc(C)no2)s1	-6	55*	-69	37	-1	-43	28
O=C(Cc1c[nH]c2ccccc12)NCC(=O)Nc1ccc(F)c(F)c1F	-3	1	22	-7	1	-10	.
Cc1cc2nnc(SCC(=O)NCc3ccco3)n2c2ccccc12	1	58*	-20	-7	1	-43	11
N/C(=N/OC(=O)c1cccc([N+](=O)[O-])c1)c1cccc([N+](=O)[O-])c1	5	-48	-18	-17	3	-4	.
CCCCn1c2c(c(=N)c3c1CCC3)CCC2	-5	58*	-1	8	1	6	48*
Cc1ccc(C(=O)c2cc([N+](=O)[O-])ccc2N2CC(C)OC(C)C2)cc1 (configuration not stated)	-3	46	-52	7	-2	13	.
OCC[C@@H]1C[C@H](O)[C@@H](O)[C@]2(CCc3ccccc3O2)O1	-1	-7	-25	1	1	-31	.
CCOc1ccc2c(c1)OC(c1ccc(C)cc1)(C(F)(F)F)NC2=O (configuration not stated)	-8	60*	10	28	4	-5	41
CCN1CCCC1CNC(=O)c1cc([N+](=O)[O-])c(N(C)C)cc1OC (configuration not stated)	-10	-4	3	8	3	-9	.
O=C(CCCc1ccccc1)c1ccccc1	-10	-176	-96	-82	4	-117	-101
CCOC(=O)COc1ccc(S(=O)(=O)NCc2cccnc2)cc1	-4	7	22	2	2	-3	.
CCOc1ccc(Br)cc1S(=O)(=O)NC1=NCCCCC1	-6	4	15	-4	.	-31	.
Fc1ccccc1/C=N/Nc1nc(-c2ccccn2)nc2ccccc12	.	61*	-23	.	4	.	-8
CC(=O)CCc1c(C)c2cccc(C)c2[nH]c1=O	1	2	-1	-33	5	10	.
Cc1ccccc1OCC(O)CNC1CCC(NCC(O)COc2ccccc2C)CC1 (configuration not stated)	-18	97*	26	26	4	-14	35
COc1cccc(N2CCN(c3ccc([N+](=O)[O-])cn3)CC2)c1	-12	64*	-11	6	0	3	19
COc1ccc(NC(=S)NNC(=O)c2ccccc2OC(F)F)cc1	-3	53*	-41	4	2	-62	27
CCOc1ccc(S(=O)(=O)N2c3ccccc3CC2C)cc1 (configuration not stated)	-2	71*	10	8	3	-2	51*
Cn1c(C(=O)NCCN2CCCCCC2)cc2c(=O)n(C)c3ccccc3c21	-2	-36	3	1	-2	-20	.
SMILES	GalR3 antag	Jurkat NFkB inh	697 NFkB inh	Gli-Sufu block	NR2E3 ag-1	NR2E3 ag-2	Jurkat NFkB conf
CCOC(=O)C(CNc1ccc(OCc2ccccc2)cc1)NC(=O)c1ccccc1 (configuration not stated)	-9	.	.	.	.	.	.
CC1CCCC(NC(=O)CSC2=Nc3ccccc3C3CC=NN23)C1C (configuration not stated)	-4	-2	3	-5	5	-14	.
CC(C)N(Cc1nccn1C)C(=O)c1cc(COc2ccc(-n3cncn3)cc2)on1	0	-8	0	10	2	-22	.
COc1ccc(N2CCN(C(=O)c3cc(=O)c4ccc(C)cc4o3)CC2)cc1	-10	-47	-29	6	-3	-6	.
O=C1Nc2c(Cl)cc(Cl)cc2C12Nc1ccccc1S2 (configuration not stated)	-5	.	.	.	.	.	.
C/C(=N\NC(=O)c1c(Cl)c(C)nn1C)c1ccc(NC(=O)C2CCC2)cc1	0	62*	2	48	-2	-22	17
O=C(N/N=C/c1ccccn1)c1cc(-c2ccc(Br)cc2)nc2ccccc12	-5	54*	-63	72*	4	-15	19
Cc1ccc(Cl)cc1-n1c(SCC(=O)NCCC2=CCCCC2)nc2n[nH]c(C)c2c1=N	-3	8	-7	7	-1	-21	.
CC(=O)OCCCNc1cc(Sc2ccc(Cl)cc2)c2nonc2c1[N+](=O)[O-]	-3	.	.	-13	2	8	.
COc1cc2c(c(OC)c1OC)-c1c(cc(OC)c(OC)c1OC)C[C@](C)(O)[C@@H](C)C2	0	22	17	28	4	-44	.
CSc1nccc(-c2nn(-c3ccc(C)cc3)ccc2=O)n1	-2	58*	-4	2	0	-100	49*
COc1ccccc1C(=O)Nc1ccc(N2CCCCC2)cc1	-2	-165	-198	-105	-3	-166	-55
CCOc1ccc2oc(C(=O)Nc3cc(C)ccn3)c(C)c2c1	-5	-164	-184	-107	1	-206	-72
C=CCNc1ncnc2c1cnn2-c1ccc(OC)cc1	-3	-154	-130	-109	3	-81	-80
O=C(C[C@@H]1C/C=C\C[C@H](NC(=O)OCC2c3ccccc3-c3ccccc32)C(=O)OC[C@@H]2CCCN2C1=O)N[C@@H](CO)Cc1ccccc1	-5	-2	6	33	.	19	.
OC(c1ccccc1)(c1ccccc1)C1CCN(CCCOc2cccc(F)c2)CC1	-9	.	.	.	.	.	.
O=C(NCc1cccnc1)c1ccc(COc2ccccc2Cl)o1	-7	56*	-7	0	0	-11	8
c1ccc(CN2CCC(Nc3ncnc4sccc34)CC2)cc1	3	58*	-11	-15	3	-7	35
N#Cc1ccc(C23OCCN2CCn2c3c3ccccc3[n+]2[O-])cc1 (configuration not stated)	-2	2	-134	-12	.	-26	.
Cc1ccc(C(=O)O/N=C(\N)c2ccccn2)c(Cl)c1	-9	65*	-8	48	2	43	79*

Screening results: PubChem, several laboratories
